Shown are actives, neighbours in structure and some others; about 2.6% of the full set was active somewhere.
S100A4 inh HTS – inhibitors of S100A4-myosin IIA peptide binding, primary screen, biochemical, fluorescence polarization, TAMRA-MyoIIA peptide | Protein S100-A4 (Homo sapiens), P26447 | inhibition, % at 10.7 µM | 0.14% of 360,000 active;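 active = mean inhibition of at least 70% across replicates, with every replicate also reaching that level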
Target sequence (P26447 whole entry, looked up): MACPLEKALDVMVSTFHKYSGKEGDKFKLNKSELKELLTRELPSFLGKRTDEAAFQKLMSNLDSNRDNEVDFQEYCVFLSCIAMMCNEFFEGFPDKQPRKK
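assay system = human S100A4 monomer with TAMRA-labelled myosin IIA peptide | also added = labelled myosin peptide probe, 5 nM | incubation = 5 min between mix addition and reading | control set = DMSO and TFP controls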
rRNA inh HTS – reduced GFP signal of wild-type E. coli, primary screen, bacterial rRNA inhibitor project, GFP/RFP fluorescence, OD600, single point | E. coli WT GFP vs humanized-ribosome RFP mutants, 24 h; stronger effect = lower value; DMSO median 0, no signal -100 | GFP signal change (wild-type ribosome), % (concentration not given with the values) | 1.6% of 350,000 active;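 active = significant combined selectivity score with lowered wild-type GFP, culture density cut under 30%, mutant RFP and density less affected; inactive = any of these conditions unmet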
miR-122 sensor – miR-122 Renilla sensor signal increase in Huh7, primary screen, miR-122 inhibitor project, cell-based, single point, plate reader | activation (reporter increase), % at 12.5 µM | AID 602342, 2012 | 0.3% of 340,000 active | Huh7 miR-122 Renilla luciferase sensor, 48 h; neutral wells = 0, positive control = 100;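 active = mean replicate activation score at least 90 and every replicate individually at or above 90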;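 also: higher luciferase means less miR-122 activity so hits act as miR-122 inhibitors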
Vif imaging – HIV Vif self-association inhibitors, primary screen, imaging, HEK293T, single point. inhibition, % at 7.49 µM. AID 602346, 2012. 0.35% of 340,000 active. HEK293T cells, Vif self-association by quenched fluorescence, 24 h; in the data active = inhibition above about 50%, passing the limit was not always enough
HIV Env fusion – inhibitors of HIV-1 Env-driven cell-cell fusion, primary screen, HeLa-JRFL effector, CEM21 target cells, luciferase; 1.1% of 360,000 active; AID 651610, 2012; inhibition, % at 12.3 µM;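 active = mean replicate inhibition score of at least 50 and every replicate individually at or above 50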;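 also: 0% = plate neutral controls and 100% = maraviroc near 300 nM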
FN deposition inh – inhibitors of fibronectin matrix deposition, primary screen, AH1F cells, Alexa488-fibronectin fluorescence, plate reader; AH1F fibroblasts, overnight; 0.086% of 350,000 active; AID 743247, 2014; inhibition, % at 12.6 µM;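 active = mean inhibition across replicates of 30% or more, regardless of how many single replicates reach that level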;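 also: positive control wells lacked labelled fibronectin entirely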
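Material – AH1F fibroblast monolayer, labelled fibronectin deposition · Reagent – labelled fibronectin 24 nM · Timing – 1 h adhesion, overnight exposure · Measured by – fluorescence at 485 nm excitation, 525 nm emission · Read-out – inhibition of fibronectin deposition signal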
Active calls of the source: *; i = inactive; / = no result shown; ! = not confirmed by another sample; [ ] = dose if it differs, or a comment.

SMILES	S100A4 inh HTS	rRNA inh HTS	miR-122 sensor	Vif imaging	HIV Env fusion	FN deposition inh
C[C@H]1CN(C)C(=O)c2cc(N(C)C)ccc2O[C@H]1CN(C)C	/	-0.8	/	/	/	7.2
COC(=O)c1ccccc1N=Nc1c(C)noc1C	-2.2	-27.6*	/	3.0	-23.6	-2.4
O=C(CNC(=O)c1cccs1)Nc1cccc(S(=O)(=O)N2CCOCC2)c1	-1.2	4.2	1.5	1.9	61.0*	/
O=C(NCc1ccc(F)cc1)C(c1ccco1)N(C(=O)c1csnn1)c1ccccc1 (stereo unspecified)	-5.6	-0.1	7.6	2.5	9.6	-1.2
CCCn1c(SCC(=O)NNC(=O)c2ccc(C)cc2)nnc1C(C)C	-8.2	3.8	-2.9	55.2*	5.6	-6.6
Cn1nc(C(C)(C)C)cc1NC(=O)C1(C)CCN1C(=O)Cc1ccc(-c2ccccc2)cc1 (stereo unspecified)	23.6	-11.4	-2.9	-0.2	61.6*	-1.1
CC(C)c1ccccc1-n1c(SCC(=O)N2CCc3ccccc3C2)nc2ccccc2c1=O	-1.1	9.1	/	0.6	59.9*	-12.5
OCCCn1c(-c2ccccc2)csc1=Nc1ccccc1	-5.5	-52.0	7.3	4.8	23.6	12.1
C[C@@H]1CN([C@H](C)CO)C(=O)Cc2cc(NS(=O)(=O)c3ccccc3)ccc2O[C@H]1CN(C)C(=O)Nc1cccc2ccccc12	-4.6	4.9	16.0[16.7 µM]	/	15.6[16.7 µM]	/
CO[C@@H]1CN(C)C(=O)c2cc(NC(=O)c3cnccn3)ccc2OC[C@@H](C)N(CCC(F)(F)F)C[C@H]1C	-2.6	4.2	4.1[16.7 µM]	/	/	-3.4
O=C(NC1CCCCC1)[C@@H]1[C@@H](CO)[C@@H]2Cn3c(cccc3=O)[C@H]1N2CC1CCCC1	2.5	-2.4	/	/	/	-3.9
S=C(NCc1ccccn1)NN=Cc1ccccn1	2.3	-19.1*	/	7.2	-1.1	11.2
Nc1ccc2ccccc2c1N=Nc1ccccc1	-18.9	-30.6*	-0.5	1.9	26.6	4.6
O=C(c1ccc(Br)cc1)C(CN1CCOCC1)c1ccccc1 (stereo unspecified)	-7.7	-67.8	8.2	3.3	-38.0	34.2*
Cc1ccc(S(=O)(=O)N(C)C[C@@H]2Oc3c(NS(=O)(=O)c4ccc(Cl)cc4)cccc3C(=O)N([C@H](C)CO)C[C@@H]2C)cc1	-14.5	-0.2	9.7[16.7 µM]	/	-18.9[16.7 µM]	/
Cc1cccc(/C=N\Nc2cn[nH]c(=O)c2Cl)c1	0.9	-9.8	-2.9	15.3	72.7*	5.0
Cc1noc(C)c1NC(=O)N(C)C[C@@H]1OCCCC[C@H](C)Oc2ccc(NC(=O)c3ccccc3)cc2C(=O)N([C@H](C)CO)C[C@@H]1C	3.5	-2.7	1.1[16.7 µM]	/	-1.0[16.7 µM]	1.1
CC(=O)Nc1ccc(/C(C)=N/NC(=O)c2ccc(COc3ccccc3Cl)o2)cc1	-5.8	-29.9*	1.4	1.4	4.2	-4.5
O=[N+]([O-])c1ccccc1C1Nc2cccc3cccc(c23)N1	/	/	-9.4	9.2	-171.4	-7.4
CCN=c1scc(C)n1/N=C/c1ccsc1	/	/	-3.3	1.6	-101.4	-31.6
COc1cccc(-c2ccc([C@@H]3[C@H](CO)N4CCCCN(C(=O)c5ccc(F)cc5)C[C@@H]34)cc2)c1	112.9*	-56.1	23.5[16.7 µM]	/	/	/
COc1cc(/C=C/C(=O)OCC(=O)Nc2ccc3c(c2)OCO3)ccc1O	-4.3	-11.8	-1.5	-4.9	/	10.0
Nc1ncncc1-c1ccc(Cl)cc1	9.0	-21.6*	-8.7	11.6	9.6	2.7
COc1cc2c(c(OC)c1OC)-c1ccc(N(C)CC(OC)OC)c(=O)cc1[C@@H](NC(C)=O)CC2	-15.8	14.6	/	4.1	i	-11.3
O=C(C[C@@H]1CC[C@H]2[C@@H](COC[C@@H](O)CN2C(=O)Nc2cc(Cl)cc(Cl)c2)O1)N1CCOCC1	0.7	-50.0	-5.2[16.7 µM]	/	8.4[16.7 µM]	-16.1
SMILES	S100A4 inh HTS	rRNA inh HTS	miR-122 sensor	Vif imaging	HIV Env fusion	FN deposition inh
O=[N+]([O-])c1ccc(CNc2ccc(Cl)cc2)s1	-2.5	-52.6	1.0	0.5	0.4	-5.7
Cc1cc(NC(=O)c2ccc(S(=O)(=O)Nc3ccccc3)cc2)no1	/	/	13.2	-3.2	-33.2	-2.3
CNC(=O)c1ccsc1NC(=O)c1ccc(Cl)s1	-8.5	-28.4*	18.4	/	-30.9	-4.2
Cc1nn(-c2ccccc2)c(Cl)c1/C=N/NC(=O)OC(C)(C)C	0.0	-20.1*	-5.8	-9.2	17.3	-2.3
COc1ccc2c3c([nH]c2c1)[C@H](CO)N(S(=O)(=O)c1cn(C)cn1)CC31CCN(Cc2ccccc2F)CC1	13.0	-2.3	/	/	/	/
COc1ccc(C#Cc2ccc3c(c2)O[C@H](CN(C)C(=O)CN2CCOCC2)[C@@H](C)CN([C@@H](C)CO)S3(=O)=O)cc1	-13.3	-2.6	-42.8[16.7 µM]	/	22.8[16.7 µM]	/
COc1ccc(NC(=O)N2C[C@@H](O)COC[C@H]3O[C@H](CC(=O)N4CCN(C)CC4)CC[C@@H]32)cc1	-17.6	2.3	10.3[16.7 µM]	/	/	3.9
NNC(=O)c1nn(-c2ccc(Cl)cc2)cc1O	-5.9	-19.4*	15.6	-14.6	-26.6	0.8
CCN1CCN(C(c2cc3cccc(C)c3[nH]c2=O)c2nnnn2Cc2ccccc2)CC1 (stereo unspecified)	/	/	-13.8	0.8	-50.9	6.6
CCOC(=O)c1c(NC(=O)CN(CC)CC)sc2c1CCC2	-9.7	-17.8	6.6	-2.7	9.2	/
O=C(NC1CCCCC1)N[C@H]1CC[C@H](CCNS(=O)(=O)c2ccccc2)O[C@H]1CO	-2.8	0.3	/	/	-4.5[16.7 µM]	/
C[C@@H]1CN([C@@H](C)CO)C(=O)Cc2cc(NC(=O)CCCN(C)C)ccc2O[C@H]1CN(C)S(C)(=O)=O	6.7	4.2	-5.5[16.7 µM]	/	-13.1[16.7 µM]	/
CN1C[C@H](O)COC[C@H]2O[C@@H](CC(=O)N3CCN(c4ccccc4)CC3)CC[C@@H]21	-5.2	-1.1	0.4[16.7 µM]	/	-8.9[16.7 µM]	0.7
CC12CC3CC(C)(C1)CC(C(=O)NCc1ccncc1)(C3)C2	-0.9	-21.1	-0.6	0.2	100.8*	-3.7

Screening data from PubChem.
